# Laboratory results reported in ChEMBL document CHEMBL3785077 (J Med Chem, 2016).
# Active and inactive are the calls of the source. No cut-off for these calls is given here.
# Columns and labels:
# Cholinesterase [1] = target: T1, Cholinesterase (Equus caballus, UniProt P81908); test: Inhibition of equine serum butyrylcholinesterase using […] as substrate preincubated for 4.5 mins followed by substrate addition measured after 2.5 mins by Ellman's spectrophotometric method
# In short: (§1)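 Ellman assay at 25 °C in phosphate buffer pH 8.0. Enzyme (AChE from human erythrocytes, BChE from equine or human serum; 2.5 units/mL stock with 2 mg/mL BSA) and DTNB (0.3 mM in assay) preincubated with compound from ethanol stocks (1 nM−1 mM in assay). Acetyl- or butyrylthiocholine added (452 μM in assay), absorbance at 412 nm after 2.5 min. Ethanol control, triplicates, IC50 from activity vs log concentration.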
# Acetylcholinesterase [2] = target: T2, Acetylcholinesterase (Homo sapiens, UniProt P22303); test: Inhibition of human acetylcholinesterase using […] as substrate preincubated for 4.5 mins followed by substrate addition measured after 2.5 mins by Ellman's spectrophotometric method; in short: as §1
# T2 sequence (P22303 whole entry): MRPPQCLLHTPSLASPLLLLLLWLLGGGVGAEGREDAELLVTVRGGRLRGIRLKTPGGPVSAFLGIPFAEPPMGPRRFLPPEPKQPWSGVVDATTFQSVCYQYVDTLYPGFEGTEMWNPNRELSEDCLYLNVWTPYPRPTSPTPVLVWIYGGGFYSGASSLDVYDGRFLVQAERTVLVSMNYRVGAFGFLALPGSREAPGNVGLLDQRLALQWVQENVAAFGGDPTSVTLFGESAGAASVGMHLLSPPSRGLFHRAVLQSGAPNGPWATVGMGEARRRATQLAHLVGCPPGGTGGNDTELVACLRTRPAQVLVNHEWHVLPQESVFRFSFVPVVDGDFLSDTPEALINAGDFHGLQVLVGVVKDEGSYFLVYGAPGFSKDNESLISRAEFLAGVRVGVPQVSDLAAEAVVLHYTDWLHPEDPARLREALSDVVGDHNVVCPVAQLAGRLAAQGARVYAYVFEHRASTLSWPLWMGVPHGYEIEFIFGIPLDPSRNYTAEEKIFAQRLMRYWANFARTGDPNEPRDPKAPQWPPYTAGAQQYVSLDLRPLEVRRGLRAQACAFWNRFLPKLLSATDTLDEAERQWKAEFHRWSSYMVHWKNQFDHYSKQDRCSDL
# Cholinesterase [3] = target: T1, Cholinesterase; test: Inhibition of equine serum butyrylcholinesterase using […] as substrate preincubated for 30 mins followed by substrate addition measured after 2.5 mins by Ellman's spectrophotometric method
# In short: as §1, with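 “assay).” for “assay). Acetyl- or butyrylthiocholine added (452 μM in assay), absorbance at 412 nm after 2.5 min.”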
# Acetylcholinesterase [4] = target: T2, Acetylcholinesterase; test: Inhibition of human acetylcholinesterase using […] as substrate at 100 uM preincubated for 4.5 mins followed by substrate addition measured after 2.5 mins by Ellman's spectrophotometric method
# Acetylcholinesterase [5] = target: T2, Acetylcholinesterase; test: Inhibition of human acetylcholinesterase using […] as substrate at 10 uM preincubated for 4.5 mins followed by substrate addition measured after 2.5 mins by Ellman's spectrophotometric method
# Acetylcholinesterase [6] = target: T2, Acetylcholinesterase; test: Inhibition of human acetylcholinesterase using […] as substrate preincubated for 30 mins followed by substrate addition measured after 2.5 mins by Ellman's spectrophotometric method
# In short: as §1, with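 “assay).” for “assay). Acetyl- or butyrylthiocholine added (452 μM in assay), absorbance at 412 nm after 2.5 min.”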
# [7] = target: Cholinesterase (Equus caballus) (UniProt P81908); test: (§2) Pseudo-irreversible inhibition of equine serum butyrylcholinesterase assessed as apparent affinity between enzyme and inhibitor at equilibrium state using p-nitrophenyl butyrate as substrate preincubated for 5 to 40 mins followed by substrate addition by double reciprocal plot analysis
# Cholinesterase (Equus caballus), sequence (P81908 whole entry): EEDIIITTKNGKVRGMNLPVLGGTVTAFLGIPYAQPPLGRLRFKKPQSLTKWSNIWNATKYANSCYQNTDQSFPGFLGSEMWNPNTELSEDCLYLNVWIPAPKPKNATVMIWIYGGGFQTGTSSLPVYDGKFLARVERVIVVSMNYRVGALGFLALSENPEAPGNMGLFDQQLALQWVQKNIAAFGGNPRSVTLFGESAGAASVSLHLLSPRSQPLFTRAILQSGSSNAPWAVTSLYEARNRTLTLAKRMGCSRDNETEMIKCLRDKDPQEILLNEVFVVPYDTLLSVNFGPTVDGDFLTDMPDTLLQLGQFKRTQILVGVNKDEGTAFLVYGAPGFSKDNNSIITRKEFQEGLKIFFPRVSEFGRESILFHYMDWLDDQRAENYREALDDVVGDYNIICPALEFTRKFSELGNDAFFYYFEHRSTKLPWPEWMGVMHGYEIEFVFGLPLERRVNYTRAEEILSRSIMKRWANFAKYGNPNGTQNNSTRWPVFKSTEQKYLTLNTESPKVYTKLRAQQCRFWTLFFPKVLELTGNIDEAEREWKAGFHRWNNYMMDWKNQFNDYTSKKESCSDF
# [8] = target: Cholinesterase (Equus caballus) (UniProt P81908); test: Pseudo-irreversible inhibition of equine serum butyrylcholinesterase assessed as carbamoylation rate of inhibitor from reversible enzyme inhibitor complex to carbamoylated enzyme using p-nitrophenyl butyrate as substrate preincubated for 5 to 40 mins followed by substrate addition by double reciprocal plot analysis
# [9] = target: Cholinesterase (Equus caballus) (UniProt P81908); test: as §2, with “assessed as ratio of carbamoylation rate of inhibitor to apparent affinity” for “assessed as apparent affinity”
# [10] = Antioxidant activity assessed as trolox equivalents of AAPH radical scavenging activity preincubated for 15 mins followed by AAPH addition measured every 60 secs for 90 mins by ORAC assay; assay type: physicochemical; settings: 1.5 h
# In short: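 ORAC-FL: compound (1−5 μM) with fluorescein (300 nM final) in 75 mM phosphate buffer pH 7.4, 15 min at 37 °C, then AAPH (12 mM final). Fluorescence read every 60 s for 90 min (ex 485/em 535 nm). […] Samples in quadruplicate, ≥4 independent runs.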
# [11] = Neurotoxicity against mouse HT22 cells assessed as cell viability at 1 and 5 uM after 24 hrs by MTT assay; assay type: toxicity, cell-based; settings: ht-22, 24 h
# In short: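 HT-22 murine hippocampal cells grown in high-glucose DMEM plus 10% heat-inactivated FCS at 37 °C, 5% CO2. After 24 h culture in plates, treated 24 h with compound (DMSO ≤0.1% final) without glutamate. Viability read by MTT (3 h), SDS lysis buffer pH 4.1, absorbance at 560 nm, given as percent of untreated control.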
# HT-22 [12] = test: Neuroprotective activity against glutamate-induced oxycytotic cell death in mouse HT22 cells assessed as cell viability at 5 uM after 24 hrs by MTT assay; assay type: functional, cell-based
# In short: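 Murine hippocampal HT-22 cells in high-glucose DMEM with 10% heat-inactivated FCS, 37 °C, 5% CO2. […] MTT (4 mg/mL in PBS, diluted 1:10 in medium) for 3 h, lysis in 10% SDS pH 4.1, absorbance 560 nm; viability as % of untreated cells.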
# HT-22 [13] = test: Neuroprotective activity against glutamate-induced oxycytotic cell death in mouse HT22 cells assessed as cell viability at 25 uM after 24 hrs by MTT assay; assay type: functional, cell-based
# In short: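 Murine hippocampal HT-22 cells in high-glucose DMEM with 10% heat-inactivated FCS, 37 °C, 5% CO2. MTT (4 mg/mL in PBS, diluted 1:10 in medium) for 3 h, lysis in 10% SDS pH 4.1, absorbance 560 nm; viability as % of untreated cells.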
# [14] = target: Cholinesterase (Equus caballus) (UniProt P81908); test: Pseudo-irreversible inhibition of equine serum butyrylcholinesterase assessed as decarbamoylation rate using […] as substrate preincubated for 1 hr followed by 1000 fold dilution
# In short: (§3)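 Enzyme incubated 1 h with inhibitor at a fully inhibiting concentration, then diluted 1:1000 in assay buffer. Activity measured by Ellman assay at various times after dilution, with uninhibited enzyme treated the same way as control. First-order fit of activity recovery gives k4.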
# Acetylcholinesterase [15] = target: T2, Acetylcholinesterase; test: Inhibition of human acetylcholinesterase using […] as substrate at 500 uM preincubated for 4.5 mins followed by substrate addition measured after 2.5 mins by Ellman's spectrophotometric method
# [16] = Neurotoxicity against mouse HT22 cells assessed as cell viability up to 10 uM after 24 hrs by MTT assay; assay type: toxicity, cell-based, HT-22; settings: read-out: Activity
# In short: (§4)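 Murine hippocampal HT-22 cells in high-glucose DMEM with 10% heat-inactivated FCS, 37 °C, 5% CO2. […] MTT 3 h, SDS lysis, absorbance at 560 nm, viability as % of untreated cells.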
# HT-22 [17] = test: Neuroprotective activity against glutamate-induced oxycytotic cell death in mouse HT22 cells assessed as cell viability at 5 to 25 uM after 24 hrs by MTT assay; assay type: functional, cell-based; in short: as §4
# [18] = target: Cholinesterase (Equus caballus) (UniProt P81908); test: Pseudo-irreversible inhibition of equine serum butyrylcholinesterase assessed as half life for carbamoylated enzyme using […] as substrate preincubated for 1 hr followed by 1000 fold dilution; in short: as §3
# T1 sequence (P81908 whole entry): as above
smiles,measurement,setting,value
CN1Cc2cc(O)ccc2N(C)C1c1cc[nH]c1 (configuration not stated),IC50,Cholinesterase [1],15.3 µM
same,IC50,Acetylcholinesterase [2],116 µM
CCCCCCCNC(=O)Oc1ccc2c(c1)CN(C)C(c1ccc(Cl)cc1)N2C (configuration not stated),IC50,Cholinesterase [3],115 nM
same,inhibition,Acetylcholinesterase [4],24%
CCCCCCCNC(=O)Oc1ccc2c(c1)CN(C)C(c1ccc3ccccc3c1)N2C (configuration not stated),IC50,Cholinesterase [3],374 nM
same,inhibition,Acetylcholinesterase [5],5%
CCCCCCCNC(=O)Oc1ccc2c(c1)CN(C)C(c1ccc(F)cc1)N2C (configuration not stated),IC50,Cholinesterase [3],44 nM
same,IC50,Acetylcholinesterase [6],1610 nM
same,K,[7],24.5 nM
same,K,[8],0.14 min⁻¹
same,Ratio,[9],5.71 µM⁻¹ min⁻¹
CN1Cc2cc(O)ccc2N(C)C1c1ccncc1 (configuration not stated),IC50,Cholinesterase [1],2.1 µM
same,IC50,Acetylcholinesterase [2],242 µM
CCCCCCCNC(=O)Oc1ccc2c(c1)CN(C)C(c1ccc(C)cc1)N2C (configuration not stated),IC50,Cholinesterase [3],231 nM
same,inhibition,Acetylcholinesterase [4],9%
CCCCCCCNC(=O)Oc1ccc2c(c1)CN(C)C(c1c(Cl)cccc1Cl)N2C (configuration not stated),IC50,Cholinesterase [3],531 nM
same,inhibition,Acetylcholinesterase [5],33%
same,K,[7],4120 nM
same,K,[8],0.23 min⁻¹
same,Ratio,[9],0.06 µM⁻¹ min⁻¹
COc1ccc(C2N(C)Cc3cc(O)ccc3N2C)cc1 (configuration not stated),IC50,Cholinesterase [1],39.5 µM
same,IC50,Acetylcholinesterase [2],104 µM
same,Activity,[10],3.7 equiv
same,Activity,[11],Non-toxic
same,Activity,HT-22 [12],Active
same,Activity,HT-22 [13],inactive
COc1ccccc1C1N(C)Cc2cc(O)ccc2N1C (configuration not stated),IC50,Cholinesterase [1],9.9 µM
same,IC50,Acetylcholinesterase [2],193 µM
CCCCCCCNC(=O)Oc1ccc2c(c1)CN(CCC)C(c1ccccc1)N2C (configuration not stated),IC50,Cholinesterase [3],40 nM
same,inhibition,Acetylcholinesterase [4],46%
Cc1ccccc1C1N(C)Cc2cc(O)ccc2N1C (configuration not stated),IC50,Cholinesterase [1],92.4 µM
same,IC50,Acetylcholinesterase [2],143 µM
CCCCCCCNC(=O)Oc1ccc2c(c1)CN(C)C(c1ccoc1)N2C (configuration not stated),IC50,Cholinesterase [3],83 nM
same,inhibition,Acetylcholinesterase [4],12%
CN1Cc2cc(O)ccc2N(C)C1c1ccc(C(F)(F)F)cc1 (configuration not stated),IC50,Cholinesterase [1],64.6 µM
CCCCCCCNC(=O)Oc1ccc2c(c1)CN(C)C(c1cc[nH]c1)N2C (configuration not stated),IC50,Cholinesterase [3],23 nM
same,IC50,Acetylcholinesterase [6],852 nM
CC(C)N1Cc2cc(O)ccc2N(C)C1c1ccccc1 (configuration not stated),IC50,Cholinesterase [1],55.8 µM
same,IC50,Acetylcholinesterase [2],253 µM
CN1Cc2cc(O)ccc2N(C)C1c1cccc(Cl)c1 (configuration not stated),IC50,Cholinesterase [1],2.1 µM
same,IC50,Acetylcholinesterase [2],242 µM
CCCCCCCNC(=O)Oc1ccc2c(c1)CN(C)C(c1ccccc1OC)N2C (configuration not stated),IC50,Cholinesterase [3],238 nM
same,inhibition,Acetylcholinesterase [5],47%
CNC(=O)Oc1ccc2c(c1)[C@]1(C)CCN(C)[C@@H]1N2C,K,[7],280 nM
same,K,[8],0.3 min⁻¹
same,K,[14],0.25 h⁻¹
CN1Cc2cc(O)ccc2N(C)C1c1cccs1 (configuration not stated),IC50,Cholinesterase [1],63.2 µM
same,IC50,Acetylcholinesterase [2],226 µM
same,Activity,[10],3.4 equiv
same,Activity,[11],Non-toxic
same,Activity,HT-22 [12],Active
CCCCCCCNC(=O)Oc1ccc2c(c1)CN(C)C(c1cccc(OC)c1)N2C (configuration not stated),IC50,Cholinesterase [3],208 nM
same,inhibition,Acetylcholinesterase [4],10%
same,K,[7],622 nM
same,K,[8],0.18 min⁻¹
same,Ratio,[9],0.29 µM⁻¹ min⁻¹
CN1Cc2cc(O)ccc2N(C)C1c1ccc(F)cc1 (configuration not stated),IC50,Cholinesterase [1],58.9 µM
same,IC50,Acetylcholinesterase [2],143 µM
CN1Cc2cc(O)ccc2N(C)C1c1cccnc1 (configuration not stated),IC50,Cholinesterase [1],70.7 µM
same,inhibition,Acetylcholinesterase [15],61%
CN1Cc2cc(O)ccc2N(C)C1c1c(Cl)cccc1Cl (configuration not stated),IC50,Cholinesterase [1],7.1 µM
same,IC50,Acetylcholinesterase [2],13.5 µM
CCCCCCCNC(=O)Oc1ccc2c(c1)CN(C)C(c1ccccc1)N2C (configuration not stated),IC50,Cholinesterase [3],106 nM
same,inhibition,Acetylcholinesterase [4],4%
same,K,[7],226 nM
same,K,[8],0.13 min⁻¹
same,Ratio,[9],0.57 µM⁻¹ min⁻¹
same,K,[14],0.14 h⁻¹
same,Activity,[10],0.2 equiv
same,viability at 24 h,[16],> 80%
same,Activity,HT-22 [17],Active
same,T1/2,[18],5 h
